The text below walks through data of ChEMBL document CHEMBL2424574, “Structure-activity relationships and pharmacophore model of a noncompetitive pyrazoline containing class of GluN2C/GluN2D selective antagonists” (J Med Chem, 2013).

Test [1] addresses Glutamate receptor ionotropic, NMDA 2D (Rattus norvegicus, UniProt P35439+Q62645). Put plainly: Negative allosteric modulation of recombinant rat GluN2D receptor expressed in Xenopus laevis oocytes by two-electrode voltage clamp method. It counts as cell-based, Oocyte. The procedure, abridged: (§1)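 Two-electrode voltage clamp of Xenopus oocytes expressing rat GluN1 with GluN2A, 2B, 2C or 2D. Holding potential −40 mV in recording solution (mM: 90 NaCl, 1 KCl, 0.5 BaCl2, 0.005 EDTA, 10 HEPES, pH 7.4, 23 °C). Compounds diluted from 20 mM DMSO stocks to 0.05–0.1% final DMSO. IC50 from a Hill fit to the averaged composite concentration–response curve, 5–24 oocytes from 2–4 frogs.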

Test [2] is filed under the species Rattus norvegicus. Put plainly: Selectivity ratio of IC50 for recombinant rat GluN2A receptor to IC50 for recombinant rat GluN2D receptor. The procedure, abridged:
(§2)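 Rat GluN1 co-expressed with GluN2A, GluN2B or GluN2D in Xenopus oocytes. Two-electrode voltage clamp at −40 mV in 90 NaCl, 1 KCl, 0.5 BaCl2, 0.005 EDTA, 10 HEPES (mM), pH 7.4, 23 °C; final DMSO 0.1–0.05%. IC50s came from Hill fits to averaged composite concentration-response curves (5–24 oocytes, 2–4 frogs). Ratio is GluN2A or GluN2B IC50 over GluN2D IC50.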

Test [3] deals with Glutamate receptor ionotropic, NMDA 2A (Rattus norvegicus, UniProt P35439+Q00959). Briefly: Negative allosteric modulation of recombinant rat GluN2A receptor expressed in Xenopus laevis oocytes by two-electrode voltage clamp method. It counts as cell-based, Oocyte. The procedure, abridged: as §1
For orientation: Two-electrode voltage clamp is typically applied to oocytes expressing channels or transporters.

Test [4] has as its target Glutamate receptor ionotropic, NMDA 2B (Rattus norvegicus, UniProt P35439+Q00960). Put plainly: Negative allosteric modulation of recombinant rat GluN2B receptor expressed in Xenopus laevis oocytes by two-electrode voltage clamp method. It counts as cell-based, Oocyte. The essentials: as §1
For test [5], the species on record is Rattus norvegicus. Briefly: Selectivity ratio of IC50 for recombinant rat GluN2B receptor to IC50 for recombinant rat GluN2D receptor. The procedure, abridged: as §2
Test [6] has as its target Glutamate receptor ionotropic, NMDA 2C (Rattus norvegicus, UniProt P35439+Q00961). Put plainly: Negative allosteric modulation of recombinant rat GluN2C receptor expressed in Xenopus laevis oocytes by two-electrode voltage clamp method. The format is cell-based, Oocyte. The procedure, abridged:
as §1

Sequence of Glutamate receptor ionotropic, NMDA 2D (Q62645 whole entry, one chain of several): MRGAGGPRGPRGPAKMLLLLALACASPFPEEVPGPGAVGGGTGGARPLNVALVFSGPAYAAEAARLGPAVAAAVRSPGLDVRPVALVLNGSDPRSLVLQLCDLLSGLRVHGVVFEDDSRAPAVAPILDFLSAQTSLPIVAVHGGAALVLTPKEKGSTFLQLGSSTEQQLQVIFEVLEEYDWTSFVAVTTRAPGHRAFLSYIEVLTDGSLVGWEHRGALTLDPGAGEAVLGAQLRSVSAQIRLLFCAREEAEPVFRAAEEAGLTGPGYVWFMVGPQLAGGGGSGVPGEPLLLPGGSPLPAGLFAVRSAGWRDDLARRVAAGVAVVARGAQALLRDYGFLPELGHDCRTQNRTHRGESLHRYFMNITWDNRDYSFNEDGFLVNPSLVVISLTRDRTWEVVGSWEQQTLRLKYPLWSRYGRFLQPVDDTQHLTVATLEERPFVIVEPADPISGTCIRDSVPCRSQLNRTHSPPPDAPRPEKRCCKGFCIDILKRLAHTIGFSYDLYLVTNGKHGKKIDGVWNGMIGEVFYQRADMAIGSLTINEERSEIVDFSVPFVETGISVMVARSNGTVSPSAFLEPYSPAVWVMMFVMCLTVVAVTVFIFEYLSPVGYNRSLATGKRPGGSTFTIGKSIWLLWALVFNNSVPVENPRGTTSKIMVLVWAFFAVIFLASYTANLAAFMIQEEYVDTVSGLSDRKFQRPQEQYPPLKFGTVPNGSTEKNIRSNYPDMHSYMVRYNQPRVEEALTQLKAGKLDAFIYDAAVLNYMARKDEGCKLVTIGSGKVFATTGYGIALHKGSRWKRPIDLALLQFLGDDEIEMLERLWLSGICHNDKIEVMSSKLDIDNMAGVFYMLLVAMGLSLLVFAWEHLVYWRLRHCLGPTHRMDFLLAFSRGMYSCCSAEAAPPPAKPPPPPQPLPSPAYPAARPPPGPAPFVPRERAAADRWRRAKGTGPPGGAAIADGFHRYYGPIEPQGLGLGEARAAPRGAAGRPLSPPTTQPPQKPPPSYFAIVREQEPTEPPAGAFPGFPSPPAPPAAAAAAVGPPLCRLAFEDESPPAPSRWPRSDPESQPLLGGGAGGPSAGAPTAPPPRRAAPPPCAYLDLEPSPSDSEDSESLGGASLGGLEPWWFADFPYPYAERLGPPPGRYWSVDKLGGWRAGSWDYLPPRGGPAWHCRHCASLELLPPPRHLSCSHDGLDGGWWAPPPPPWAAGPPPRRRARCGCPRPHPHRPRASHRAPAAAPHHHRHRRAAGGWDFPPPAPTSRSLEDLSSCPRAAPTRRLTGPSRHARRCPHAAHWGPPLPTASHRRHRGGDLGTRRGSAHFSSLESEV
Sequence of Glutamate receptor ionotropic, NMDA 2B (Q00960 whole entry, one chain of several): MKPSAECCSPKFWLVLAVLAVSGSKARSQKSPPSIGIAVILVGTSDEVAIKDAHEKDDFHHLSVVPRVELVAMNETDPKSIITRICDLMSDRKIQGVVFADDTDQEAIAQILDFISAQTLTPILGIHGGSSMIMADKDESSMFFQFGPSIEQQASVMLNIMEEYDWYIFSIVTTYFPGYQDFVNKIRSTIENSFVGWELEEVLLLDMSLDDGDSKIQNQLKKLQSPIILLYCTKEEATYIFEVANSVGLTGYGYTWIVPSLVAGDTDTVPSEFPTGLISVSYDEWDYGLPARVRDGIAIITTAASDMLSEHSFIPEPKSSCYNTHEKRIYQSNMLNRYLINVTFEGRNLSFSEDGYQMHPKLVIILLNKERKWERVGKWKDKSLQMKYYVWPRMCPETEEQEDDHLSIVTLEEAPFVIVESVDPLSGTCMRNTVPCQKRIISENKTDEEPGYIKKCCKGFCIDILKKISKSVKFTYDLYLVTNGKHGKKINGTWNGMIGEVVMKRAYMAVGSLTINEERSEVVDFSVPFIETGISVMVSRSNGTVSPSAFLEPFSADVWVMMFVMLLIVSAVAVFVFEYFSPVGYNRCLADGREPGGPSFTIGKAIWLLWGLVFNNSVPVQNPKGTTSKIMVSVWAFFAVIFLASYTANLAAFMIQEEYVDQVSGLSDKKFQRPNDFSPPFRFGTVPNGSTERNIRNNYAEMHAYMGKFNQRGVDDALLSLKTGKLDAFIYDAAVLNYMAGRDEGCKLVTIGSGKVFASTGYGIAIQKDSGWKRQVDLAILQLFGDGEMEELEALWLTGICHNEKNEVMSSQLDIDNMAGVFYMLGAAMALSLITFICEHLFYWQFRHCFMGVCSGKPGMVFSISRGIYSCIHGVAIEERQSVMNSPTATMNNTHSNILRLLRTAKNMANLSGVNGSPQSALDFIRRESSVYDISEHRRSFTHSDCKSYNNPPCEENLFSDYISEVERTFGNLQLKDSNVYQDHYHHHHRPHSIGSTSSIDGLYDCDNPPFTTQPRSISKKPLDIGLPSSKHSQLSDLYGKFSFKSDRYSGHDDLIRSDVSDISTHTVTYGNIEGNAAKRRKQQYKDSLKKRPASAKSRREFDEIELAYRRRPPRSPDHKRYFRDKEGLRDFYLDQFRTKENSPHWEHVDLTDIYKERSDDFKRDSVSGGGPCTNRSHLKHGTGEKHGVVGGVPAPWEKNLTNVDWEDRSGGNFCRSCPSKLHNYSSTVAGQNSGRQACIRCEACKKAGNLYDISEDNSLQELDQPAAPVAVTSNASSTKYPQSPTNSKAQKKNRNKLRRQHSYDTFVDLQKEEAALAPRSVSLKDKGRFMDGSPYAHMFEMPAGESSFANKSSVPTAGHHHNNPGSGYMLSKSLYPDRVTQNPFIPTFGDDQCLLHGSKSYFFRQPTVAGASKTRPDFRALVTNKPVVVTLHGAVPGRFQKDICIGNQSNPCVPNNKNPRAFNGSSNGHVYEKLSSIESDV
Sequence of Glutamate receptor ionotropic, NMDA 2C (Q00961 whole entry, one chain of several): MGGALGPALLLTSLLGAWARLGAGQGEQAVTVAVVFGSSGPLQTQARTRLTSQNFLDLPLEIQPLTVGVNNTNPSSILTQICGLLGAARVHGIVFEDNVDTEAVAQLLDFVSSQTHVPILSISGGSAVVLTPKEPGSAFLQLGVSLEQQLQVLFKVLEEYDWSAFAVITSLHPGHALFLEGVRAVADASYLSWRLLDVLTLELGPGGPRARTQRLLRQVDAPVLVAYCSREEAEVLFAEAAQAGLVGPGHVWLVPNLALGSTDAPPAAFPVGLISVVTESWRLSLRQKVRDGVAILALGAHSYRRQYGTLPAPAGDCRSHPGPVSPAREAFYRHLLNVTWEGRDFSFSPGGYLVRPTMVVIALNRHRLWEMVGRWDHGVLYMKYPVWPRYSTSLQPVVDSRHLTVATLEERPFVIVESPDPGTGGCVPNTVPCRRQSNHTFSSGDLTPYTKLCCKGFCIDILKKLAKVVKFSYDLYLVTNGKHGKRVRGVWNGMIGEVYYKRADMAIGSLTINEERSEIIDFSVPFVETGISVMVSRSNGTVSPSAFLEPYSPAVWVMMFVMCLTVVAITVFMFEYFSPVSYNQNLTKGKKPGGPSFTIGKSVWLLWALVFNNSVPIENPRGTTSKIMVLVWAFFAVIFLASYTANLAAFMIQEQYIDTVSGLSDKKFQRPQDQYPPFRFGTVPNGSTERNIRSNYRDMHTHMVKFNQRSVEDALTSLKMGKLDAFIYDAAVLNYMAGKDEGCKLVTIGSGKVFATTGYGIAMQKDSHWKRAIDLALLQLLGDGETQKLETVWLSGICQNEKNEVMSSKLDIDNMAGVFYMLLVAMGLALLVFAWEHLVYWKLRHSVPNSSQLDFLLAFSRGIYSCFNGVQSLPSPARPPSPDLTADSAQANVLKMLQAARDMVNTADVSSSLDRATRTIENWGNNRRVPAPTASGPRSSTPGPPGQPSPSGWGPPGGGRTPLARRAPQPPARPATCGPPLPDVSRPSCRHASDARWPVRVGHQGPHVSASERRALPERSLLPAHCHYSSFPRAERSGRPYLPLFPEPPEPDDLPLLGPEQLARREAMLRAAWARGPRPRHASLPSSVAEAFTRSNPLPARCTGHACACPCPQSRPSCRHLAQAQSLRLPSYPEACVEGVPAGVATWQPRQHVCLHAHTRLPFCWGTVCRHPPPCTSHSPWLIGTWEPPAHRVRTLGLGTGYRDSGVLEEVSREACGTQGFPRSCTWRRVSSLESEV

`O=C(O)CCC(=O)N1N=C(c2c(-c3ccc(Br)cc3)c3ccccc3[nH]c2=O)CC1c1ccc(F)cc1` (stereo not given): the IC50 (in general, the concentration at which inhibition is half-maximal) in test [1] was 2.9 µM; in test [3] it was 34 µM; in test [4], 75 µM; in test [6] it was 3.8 µM. Also, the Ratio IC50 in test [2] turned out to be 12; in test [5], 26.
As for `O=C(O)CCC(=O)N1N=C(c2c(-c3ccc(C(F)(F)F)cc3)c3ccccc3[nH]c2=O)CC1c1ccc(Cl)cc1` (stereo not given), the IC50 in test [1] is 2.8 µM; in test [3], 29 µM; in test [4] it was 39 µM; in test [6] it was 3.6 µM. The figures for the Ratio IC50 in test [2] and in test [5] were 10 and 14, respectively.
On to `O=C(O)CCC(=O)N1N=C(c2c(-c3ccc(Cl)cc3)c3ccccc3[nH]c2=O)C[C@@H]1c1ccc(Cl)cc1`, for which the IC50 in test [1] was found to be 1.9 µM; in test [3], 45 µM; in test [4], 52 µM; in test [6] it was 2.1 µM. Besides, the Ratio IC50 in test [2] worked out at 23; in test [5], 49.
For the compound `COc1ccc(C2CC(c3c(-c4ccccc4)c4cc(Cl)ccc4[nH]c3=O)=NN2C(=O)CCC(=O)O)cc1` (stereo not given), the IC50 in test [1] is 21 µM; in test [3] it was 197 µM; in test [4], 187 µM; in test [6] it was 28 µM.
Turning to `O=C(O)CCC(=O)N1N=C(c2c(-c3cccc(Cl)c3)c3ccccc3[nH]c2=O)CC1c1ccc(Cl)cc1` (stereo not given), the IC50 stood at 1 µM in test [1], 20 µM in test [3], 43 µM in test [4] and 2.1 µM in test [6]. For the same compound, the Ratio IC50 in test [2] came out at 20; in test [5] it was 43.
`O=C(O)CCC(=O)N1N=C(c2c(-c3ccccc3)c3cc(Cl)ccc3[nH]c2=O)CC1c1ccc(F)cc1` (stereo not given): the IC50 stood at 14 µM in test [1], 128 µM in test [3], 87 µM in test [4] and 23 µM in test [6]. Moreover, the Ratio IC50 in test [2] is 9; in test [5], 6.
As to `O=C(O)CCC(=O)N1N=C(c2c(-c3ccc(Cl)cc3)c3ccccc3[nH]c2=O)CC1c1ccccc1` (stereo not given), the IC50 in test [1] is 11 µM; in test [3], 49 µM; in test [4], 143 µM; in test [6], 13 µM. Also, the Ratio IC50 in test [2] amounted to 4; in test [5], 13.
Consider `O=C(O)CCC(=O)N1N=C(c2c(-c3ccccc3)c3cc(Cl)ccc3[nH]c2=O)CC1c1ccc(C(F)(F)F)cc1` (stereo not given), for which the Ratio IC50 in test [2] stood at 20; in test [5], 13. Further, the values for the IC50 in test [3], in test [4] and in test [6] were 80 µM, 54 µM and 5 µM, respectively.
For the compound `O=C(O)CCC(=O)N1N=C(c2c(-c3ccc(F)cc3)c3ccccc3[nH]c2=O)CC1c1ccc(Cl)cc1` (stereo not given), the IC50 in test [1] is 0.58 µM; in test [3], 21 µM; in test [4], 57 µM; in test [6], 1 µM. Also, the Ratio IC50 in test [2] worked out at 36; in test [5] it was 98.
In the case of `O=C(O)CCCC(=O)N1N=C(c2c(-c3ccc(Br)cc3)c3ccccc3[nH]c2=O)CC1c1ccc(Cl)cc1` (stereo not given), the concentration for half-maximal inhibition (IC50) in test [1] is 0.32 µM; in test [3] it was 10 µM; in test [4] it was 29 µM; in test [6] it was 0.6 µM. The Ratio IC50 in test [2] was determined as 33; in test [5], 91.
`O=C(O)CCC(=O)N1N=C(c2c(-c3cc(Cl)cc(Cl)c3)c3ccccc3[nH]c2=O)CC1c1ccc(Cl)cc1` (stereo not given): the IC50 came to 0.7 µM in test [1], 5.5 µM in test [3], 13 µM in test [4] and 0.78 µM in test [6]. Also, the Ratio IC50 in test [2] was 8; in test [5], 19.
Turning to `O=C(O)CCCC(=O)N1N=C(c2c(-c3ccccc3)c3cc(Cl)ccc3[nH]c2=O)CC1c1ccc(Br)cc1` (stereo not given), the IC50 in test [1] came out at 4 µM; in test [3], 78 µM; in test [4], 90 µM; in test [6] it was 6.4 µM. Also, the Ratio IC50 in test [2] was determined as 20; in test [5] it was 23.
As for `COc1ccc(C2CC(c3c(O)nc4ccc(Cl)cc4c3-c3ccccc3)=NN2C(=O)CCC(=O)O)cc1` (stereo not given), the Ratio IC50 in test [2] and in test [5] was 9 each time.
Take `O=C(O)/C=C\C(=O)N1N=C(c2c(-c3ccccc3)c3cc(Cl)ccc3[nH]c2=O)CC1c1ccc(Br)cc1` (stereo not given): the 50% inhibitory concentration (IC50) in test [1] was 5 µM; in test [3] it was 74 µM; in test [4], 37 µM; in test [6], 8.9 µM. In addition, the Ratio IC50 was 15 in test [2] and 7 in test [5].
Turning to `COc1cccc(-c2c(C3=NN(C(=O)CCC(=O)O)C(c4ccc(Cl)cc4)C3)c(=O)[nH]c3ccccc23)c1` (stereo not given), the IC50 in test [1] is 4.5 µM; in test [3], 110 µM; in test [4], 152 µM; in test [6], 7.8 µM. Also, the Ratio IC50 in test [2] amounted to 24; in test [5] it was 34.
`O=C(O)CCC(=O)N1N=C(c2c(-c3cccc(F)c3)c3ccccc3[nH]c2=O)CC1c1ccc(Cl)cc1` (stereo not given): the IC50 was 0.69 µM in test [1], 46 µM in test [3], 70 µM in test [4] and 1.1 µM in test [6]. For the same compound, the figures for the Ratio IC50 in test [2] and in test [5] were 67 and 101, respectively.
With `O=C(O)/C=C\C(=O)N1N=C(c2c(-c3ccc(Br)cc3)c3ccccc3[nH]c2=O)CC1c1ccc(Cl)cc1` (stereo not given), the IC50 in test [1] worked out at 0.57 µM; in test [3], 12 µM; in test [4], 17 µM; in test [6], 1 µM. For the same compound, the Ratio IC50 in test [2] came out at 21; in test [5] it was 30.
Take `O=C(O)CCC(=O)N1N=C(c2c(-c3ccc(Cl)cc3)c3ccccc3[nH]c2=O)CC1c1ccc(F)cc1` (stereo not given): the IC50 came to 3.4 µM in test [1], 47 µM in test [3], 90 µM in test [4] and 4.1 µM in test [6]. Besides, the Ratio IC50 was determined as 14 in test [2] and 26 in test [5].
Turning to `O=C(O)CCC(=O)N1N=C(c2c(-c3ccc(Br)cc3)c3ccccc3[nH]c2=O)CC1c1ccc(Cl)cc1` (stereo not given), the IC50 came to 0.29 µM in test [1], 10 µM in test [3], 23 µM in test [4] and 0.56 µM in test [6].
Consider `O=C(O)CCC(=O)N1N=C(c2c(-c3ccc(Br)cc3)c3ccccc3[nH]c2=O)CC1c1ccccc1` (stereo not given), for which the IC50 stood at 9.1 µM in test [1], 64 µM in test [3], 113 µM in test [4] and 10 µM in test [6]. For the same compound, the Ratio IC50 in test [2] was determined as 7; in test [5] it was 12.
Consider `O=C(O)CCC(=O)N1N=C(c2c(-c3ccc(Br)cc3)c3ccccc3[nH]c2=O)CC1c1ccc(Br)cc1` (stereo not given), for which the values for the Ratio IC50 in test [2] and in test [5] were 33 and 59, respectively. For the same compound, the IC50 stood at 13 µM in test [3] and 23 µM in test [4].
For `O=C(O)CCCC(=O)N1N=C(c2c(-c3ccccc3)c3cc(Cl)ccc3[nH]c2=O)CC1c1ccc([N+](=O)[O-])cc1` (stereo not given), the IC50 in test [1] came out at 11 µM; in test [3] it was 109 µM; in test [4], 92 µM; in test [6], 10 µM. Also, the Ratio IC50 was determined as 10 in test [2] and 8 in test [5].
Consider `O=C(O)CCC(=O)N1N=C(c2c(-c3ccc(Cl)c(Cl)c3)c3ccccc3[nH]c2=O)CC1c1ccc(Cl)cc1` (stereo not given), for which the IC50 was found to be 0.91 µM in test [1], 7.7 µM in test [3], 20 µM in test [4] and 0.79 µM in test [6]. Moreover, the Ratio IC50 in test [2] worked out at 8; in test [5] it was 22.
For the compound `O=C(O)CCC(=O)N1N=C(c2c(-c3ccc(Cl)c(F)c3)c3ccccc3[nH]c2=O)CC1c1ccc(Cl)cc1` (stereo not given), the IC50 in test [1] is 0.53 µM; in test [3] it was 12 µM; in test [4] it was 28 µM; in test [6] it was 0.91 µM. Also, the Ratio IC50 in test [2] was 23; in test [5] it was 53.
With `O=C(O)CCC(=O)N1N=C(c2c(-c3ccc(F)c(Cl)c3)c3ccccc3[nH]c2=O)CC1c1ccc(Cl)cc1` (stereo not given), the IC50 stood at 1 µM in test [1], 19 µM in test [3], 34 µM in test [4] and 1.4 µM in test [6]. For the same compound, the Ratio IC50 in test [2] came out at 19; in test [5], 34.
In the case of `O=C(O)CCCN1N=C(c2c(-c3ccc(Cl)cc3)c3ccccc3[nH]c2=O)CC1c1ccc(Cl)cc1` (stereo not given), the Ratio IC50 in test [2] was 34; in test [5] it was 31. Besides, the figures for the IC50 in test [3] and in test [4] were 58 µM and 53 µM, respectively.
With `O=C(O)CCC(=O)N1N=C(c2c(-c3ccccc3)c3cc(Cl)ccc3[nH]c2=O)CC1c1ccccc1` (stereo not given), the IC50 in test [1] came to 88 µM; in test [6], 86 µM.
In the case of `O=C(O)CCC(=O)N1N=C(c2c(-c3ccc(Cl)cc3)c3ccccc3[nH]c2=O)C[C@H]1c1ccc(Cl)cc1`, the Ratio IC50 in test [2] came to 78; in test [5], 156. In addition, the IC50 came to 13 µM in test [3], 26 µM in test [4] and 0.22 µM in test [6].
